Test [1] deals with Escherichia coli. Nature of the test: Minimum inhibitory concentration (lowest peptide concentration) required to prevent visible bacterial growth after 18 hr of incubation at 37 C in Mueller-Hinton broth against Escherichia coli ML-35. It counts as functional. An outline of the steps: (§1)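 Broth microdilution susceptibility test per NCCLS guidelines, in Mueller–Hinton broth with about 1.5–2.0 × 10^5 CFU/mL inoculum. Plates were incubated 18 h at 37 °C. MIC was taken as the lowest peptide concentration with no visible growth. Strains were ATCC strains or clinical isolates; E. coli O18:K1:H7 Bort is an encapsulated isolate from neonatal spinal fluid, and the S. aureus isolate is MRSA.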

For test [2], the system named is Escherichia coli. Kind of test: Minimum inhibitory concentration (lowest peptide concentration) required to prevent visible bacterial growth after 18 hr of incubation at 37 C in Mueller-Hinton broth against Escherichia coli D22. It counts as functional. The method in brief: as §1
Test [3] relates to Escherichia coli. Nature of the test: Minimum inhibitory concentration (lowest peptide concentration) required to prevent visible bacterial growth after 18 hr of incubation at 37 C in Mueller-Hinton broth against Escherichia coli ATCC 25922. It is filed as functional. Conditions: ATCC 25922, 18 h. An outline of the steps:
as §1

Test [4] deals with Staphylococcus epidermidis. Nature of the test: Minimum inhibitory concentration (lowest peptide concentration) required to prevent visible bacterial growth after 18 hr of incubation at 37 C in Mueller-Hinton broth against Staphylococcus epidermidis 4. It is filed as functional. An outline of the steps: as §1
Test [5] has as its system Klebsiella pneumoniae. Kind of test: Minimum inhibitory concentration (lowest peptide concentration) required to prevent visible bacterial growth after 18 hr of incubation at 37 C in Mueller-Hinton broth against Klebsiella pneumoniae 79. It counts as functional. An outline of the steps: as §1
Test [6] concerns Pseudomonas aeruginosa. Kind of test: Minimum inhibitory concentration (lowest peptide concentration) required to prevent visible bacterial growth after 18 hr of incubation at 37 C in Mueller-Hinton broth against Pseudomonas aeruginosa ATCC 27853. It is filed as functional. Conditions: ATCC 27853, 18 h. The method in brief: as §1
Test [7] relates to Acinetobacter baumannii. Kind of test: Minimum inhibitory concentration (lowest peptide concentration) required to prevent visible bacterial growth after 18 hr of incubation at 37 C in Mueller-Hinton broth against Acinetobacter baumannii 118A. It is filed as functional. The method in brief:
as §1

Test [8] deals with Staphylococcus aureus. Nature of the test: Minimum inhibitory concentration (lowest peptide concentration) required to prevent visible bacterial growth after 18 hr of incubation at 37 C in Mueller-Hinton broth against Staphylococcus aureus G. It is filed as functional. An outline of the steps: as §1
Test [9] relates to Escherichia coli. Kind of test: Minimum inhibitory concentration (lowest peptide concentration) required to prevent visible bacterial growth after 18 hr of incubation at 37 C in Mueller-Hinton broth against Escherichia coli O18:K1:H7. It is filed as functional. The method in brief: as §1
For test [10], the system named is Salmonella typhimurium. Kind of test: Minimum inhibitory concentration (lowest peptide concentration) required to prevent visible bacterial growth after 18 hr of incubation at 37 C in Mueller-Hinton broth against Salmonella Typhimurium ATCC 14028. Conditions: Salmonella enterica. It counts as functional, Salmonella enterica subsp. enterica serovar Typhimurium. The method in brief:
as §1

Test [11] has as its system Klebsiella pneumoniae. Kind of test: Minimum inhibitory concentration (lowest peptide concentration) required to prevent visible bacterial growth after 18 hr of incubation at 37 C in Mueller-Hinton broth against Klebsiella pneumoniae 22. It is filed as functional. The method in brief:
as §1

Test [12] concerns Salmonella enteritidis. Kind of test: Minimum inhibitory concentration (lowest peptide concentration) required to prevent visible bacterial growth after 18 h of incubation at 37 C in Mueller-Hinton broth against […]. It is filed as functional, Salmonella enterica subsp. enterica serovar Enteritidis. Conditions: Salmonella enterica. An outline of the steps:
as §1

Test [13] deals with Salmonella enteritidis. Kind of test: Minimum inhibitory concentration (lowest peptide concentration) required to prevent visible bacterial growth after 18 hr of incubation at 37 C in Mueller-Hinton broth against Salmonella enteritidis D5. The conditions noted are these: Salmonella enterica.
In test [14] the test system is Escherichia coli. Kind of test: Minimum inhibitory concentration (lowest peptide concentration) required to prevent visible bacterial growth after 18 hr of incubation at 37 C in Mueller-Hinton broth against Escherichia coli D21. It is filed as functional. The method in brief:
as §1

For orientation: MIC means the least concentration at which growth counts as inhibited.

Converted amounts (≈) assume the structure as drawn. Where a SMILES comes first, the peptide text is derived from it.

`CC[C@H](C)[C@@H]1NC(=O)[C@@H]2CCCN2C(=O)[C@H](CCCNC(=N)N)NC(=O)[C@@H]2CCCN2C(=O)[C@H](Cc2cnc[nH]2)NC(=O)[C@H](CO)NC(=O)[C@H]([C@@H](C)O)NC(=O)[C@@H]2CCCN2C(=O)[C@H](CCCNC(=N)N)NC(=O)[C@@H]2CCCN2C(=O)[C@H](CO)NC(=O)[C@H](Cc2ccc(O)cc2)NC(=O)[C@@H]2CCCN2C(=O)[C@H](CCCNC(=N)N)NC(=O)[C@@H]2CCCN2C(=O)[C@H](CCCCN)NC(=O)CNC(=O)[C@H](C(C)C)NC(=O)[C@H](CCCNC(=N)N)NC(=O)[C@H]([C@@H](C)CC)NC(=O)[C@@H]2CCCN2C(=O)[C@H](CCCNC(=N)N)NC(=O)[C@@H]2CCCN2C(=O)[C@H](Cc2cnc[nH]2)NC(=O)[C@H](CO)NC(=O)[C@H]([C@@H](C)O)NC(=O)[C@@H]2CCCN2C(=O)[C@H](CCCNC(=N)N)NC(=O)[C@@H]2CCCN2C(=O)[C@H](CO)NC(=O)[C@H](Cc2ccc(O)cc2)NC(=O)[C@@H]2CCCN2C(=O)[C@H](CCCNC(=N)N)NC(=O)[C@@H]2CCCN2C(=O)[C@H](CCCCN)NC(=O)CNC(=O)[C@H](C(C)C)NC(=O)[C@H](CCCNC(=N)N)NC1=O` (HELM PEPTIDE1{G.K.P.R.P.Y.S.P.R.P.T.S.H.P.R.P.I.R.V.G.K.P.R.P.Y.S.P.R.P.T.S.H.P.R.P.I.R.V}$PEPTIDE1,PEPTIDE1,1:R1-38:R2$$$V2.0): the MIC in test [1], in test [2], in test [3], in test [4], in test [5] and in test [6] was above 64 µM throughout. Further, the MIC in [7], in [8], in test [9], in [10], in test [11] and in test [12] was above 64 µM each time. The MIC in [13] and in test [14] was above 64 µM in each case.
For `CC[C@H](C)[C@@H]1NC(=O)[C@@H]2CCCN2C(=O)[C@H](CCCN=C(N)N)NC(=O)[C@@H]2CCCN2C(=O)[C@H](Cc2c[nH]cn2)NC(=O)[C@H](CO)NC(=O)[C@H]([C@@H](C)O)NC(=O)[C@@H]2CCCN2C(=O)[C@H](CCCN=C(N)N)NC(=O)[C@@H]2CCCN2C(=O)[C@H](CO)NC(=O)[C@H](Cc2ccc(O)cc2)NC(=O)[C@@H]2CCCN2C(=O)[C@H](CCCN=C(N)N)NC(=O)[C@@H]2CCCN2C(=O)[C@H](CCCCN)NC(=O)CNC(=O)[C@H](C(C)C)NC(=O)[C@H](CCCN=C(N)N)NC1=O` (HELM PEPTIDE1{G.K.P.R.P.Y.S.P.R.P.T.S.H.P.R.P.I.R.V}$PEPTIDE1,PEPTIDE1,1:R1-19:R2$$$V2.0), the MIC in [1] is above 128 µM; in test [2] it was 64 µM (≈ 140 µg/mL); in test [3] it was above 128 µM; in [4], above 64 µM; in [5], above 128 µM; in [6] it was above 128 µM. Besides, the MIC in test [7] is above 64 µM; in test [8] it was above 64 µM; in test [9], above 128 µM; in [10], above 128 µM; in [11], above 128 µM; in test [12] it was above 128 µM. Moreover, the MIC in test [13] was above 128 µM; in test [14], above 64 µM.
For the compound `CC[C@H](C)[C@@H]1NC(=O)[C@H](Cc2ccc(O)cc2)NC(=O)[C@H](C(C)C)NC(=O)[C@@H]2CCCN2C(=O)[C@H](CCCN=C(N)N)NC(=O)[C@H](CC(N)=O)NC(=O)[C@H](CC(N)=O)NC(=O)CNC(=O)[C@H](CC(C)C)NC(=O)[C@H](CCCN=C(N)N)NC(=O)[C@@H]2CCCN2C(=O)[C@H](Cc2c[nH]cn2)NC(=O)[C@@H]2CCCN2C(=O)[C@@H]2CCCN2C(=O)[C@H](CCCN=C(N)N)NC(=O)[C@@H]2CCCN2C(=O)[C@H](CCC(N)=O)NC(=O)[C@@H]2CCCN2C1=O` (HELM PEPTIDE1{G.N.N.R.P.V.Y.I.P.Q.P.R.P.P.H.P.R.L}$PEPTIDE1,PEPTIDE1,1:R1-18:R2$$$V2.0), the MIC is 64 µM (≈ 134 µg/mL) in test [1]; 64 µM (≈ 134 µg/mL) in [2]; above 64 µM in test [3]; above 64 µM in test [4]; above 64 µM in test [5]; above 128 µM in test [6]. Besides, the MIC in [7] was above 128 µM; in [8], above 64 µM; in [9], 32 µM (≈ 66.9 µg/mL); in [10], above 64 µM; in test [11], above 64 µM; in [12], above 64 µM. The MIC in test [13] and in [14] was above 64 µM in each case.
`CC[C@H](C)[C@H](NC(=O)[C@H](Cc1ccc(O)cc1)NC(=O)[C@@H](NC(=O)[C@@H]1CCCN1C(=O)[C@H](CCCNC(=N)N)NC(=O)[C@H](CC(N)=O)NC(=O)[C@H](CC(N)=O)NC(=O)CN)C(C)C)C(=O)N1CCC[C@H]1C(=O)N[C@@H](CCC(N)=O)C(=O)N1CCC[C@H]1C(=O)N[C@@H](CCCNC(=N)N)C(=O)N1CCC[C@H]1C(=O)N1CCC[C@H]1C(=O)N[C@@H](Cc1cnc[nH]1)C(=O)N1CCC[C@H]1C(=O)N[C@@H](CCCNC(=N)N)C(=O)N[C@@H](CC(C)C)C(=O)O` [APIDAECIN]: the minimum inhibitory concentration (MIC) was 4 µM (≈ 8.43 µg/mL) in test [1]; 4 µM (≈ 8.43 µg/mL) in test [2]; 4 µM (≈ 8.43 µg/mL) in [3]; above 64 µM in test [4]; 32 µM (≈ 67.5 µg/mL) in [5]; above 128 µM in test [6]. Also, the MIC was above 128 µM in test [7]; above 64 µM in [8]; 4 µM (≈ 8.43 µg/mL) in [9]; 8 µM (≈ 16.9 µg/mL) in test [10]; 32 µM (≈ 67.5 µg/mL) in test [11]; 4 µM (≈ 8.43 µg/mL) in [12]. Besides, the results for the MIC in test [13] and in test [14] were 4 µM (≈ 8.43 µg/mL) and above 64 µM, respectively.
For H-GKPRPYSPRPASHPRPIRV-OH, the MIC in test [1] is 16 µM; in test [2], above 64 µM; in [3] it was 64 µM; in [4] it was above 64 µM; in test [5] it was above 128 µM; in test [6], above 128 µM. The MIC in test [7] was above 128 µM; in test [8], above 64 µM; in test [9], 16 µM; in test [10] it was 32 µM; in [11] it was above 128 µM; in test [12], 16 µM. The MIC in test [13] was 8 µM; in [14], above 128 µM.
Consider H-GKPRPYSPRPSHPRPIRV-OH, for which the MIC is 32 µM in test [1]; above 64 µM in test [2]; 64 µM in [3]; above 64 µM in [4]; above 128 µM in [5]; above 128 µM in test [6]. Moreover, the MIC was above 64 µM in test [7]; above 64 µM in test [8]; 64 µM in [9]; above 64 µM in test [10]; above 128 µM in [11]; above 64 µM in test [12]. For the same compound, the MIC is 32 µM in test [13] and above 64 µM in test [14].
For H-GKPRPYSPRPTSHPRPIRV-OH [DROSOCIN], the MIC in [1] is 2 µM; in test [2], above 64 µM; in test [3], 4 µM; in test [4], above 64 µM; in [5] it was 64 µM; in test [6] it was above 128 µM. For the same compound, the MIC in test [7] is above 128 µM; in test [8], above 64 µM; in test [9] it was 8 µM; in [10], 32 µM; in test [11], 128 µM; in test [12], 8 µM. The MIC in test [13] was 16 µM; in test [14], above 128 µM.
Regarding H-GNNRPVYIPQPRPTPHPRL-OH, the MIC in test [1] is above 128 µM; in test [2], above 64 µM; in test [3] it was above 128 µM; in test [4] it was above 64 µM; in test [5], above 128 µM; in test [6] it was above 128 µM. For the same compound, the MIC in [7] was above 128 µM; in [8], above 64 µM; in test [9], above 128 µM; in [10], above 128 µM; in test [11] it was above 128 µM; in test [12], above 128 µM. Moreover, the MIC in [13] was above 128 µM; in test [14] it was above 64 µM.

The values are drawn from ChEMBL document CHEMBL1135826, “Antimicrobial peptides: synthesis and antibacterial activity of linear and cyclic drosocin and apidaecin 1b analogues” (2002).
